Assay: Inhibition of partially purified soluble aminopeptidase from rat brain
Settings: read-out: I50
In short: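 Enzyme from whole fresh Sprague-Dawley rat brain: homogenized in ice-cold 50 mM Tris-HCl pH 7.4 with 1 mM DTT and 0.01 mM ZnCl2, soluble supernatant taken after 80000g spin, 40–70% ammonium sulfate cut, dialyzed. About 30 μg protein started the reaction with leucine p-nitroanilide (final 100 μM), up to 1 h at 37 °C or room temperature. Released p-nitroaniline read at 550 nm.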

Compound	IC50 [nM]
CC(C)CCNCC(S)[C@@H](N)Cc1ccccc1 (stereo in doubt; 53)	300
CC(C)CCNCC(S)[C@@H](N)CC(C)C (stereo in doubt; 55)	81
CC(C)CCNCC(S)[C@H](N)Cc1ccccc1 (stereo in doubt; 58)	600
CC(C)C[C@@H](NC(=O)[C@H](Cc1ccccc1)NCCS)C(=O)O	240000
CC(C)C[C@H](NCC(S)[C@@H](N)Cc1ccccc1)C(=O)O (stereo in doubt; 70)	4400
CC(C)CCNCC(S)[C@@H](N)Cc1ccccc1 (stereo in doubt; 54)	20
N[C@@H](CS)Cc1ccccc1	6900
CC(C)CCNCC(S)[C@@H](N)CC(C)C (stereo in doubt; 56)	29
CC(C)C[C@H](NCC(S)[C@@H](N)Cc1ccccc1)C(N)=O (stereo partly drawn)	33
CC(C)CCNCC(S)[C@H](N)CC(C)C (stereo in doubt; 60)	2500
CC(C)C[C@@H](NC(=O)[C@H](Cc1ccccc1)NCC(S)[C@@H](N)CC(C)C)C(=O)O (stereo partly drawn)	4
CC(C)C[C@H](NC(=O)C(S)[C@H](N)Cc1ccccc1)C(=O)O (stereo in doubt; 78)	10000
CC(C)CCNCC(S)[C@H](N)CC(C)C (stereo in doubt; 59)	7500
CC(C)C[C@H](NCC(S)[C@@H](N)Cc1ccccc1)C(=O)O (stereo in doubt; 71)	220
CC(C)C[C@H](NC(=O)[C@@H](O)[C@H](N)Cc1ccccc1)C(=O)O [UBENIMEX]	170
CC(C)CCNCC(S)[C@H](N)Cc1ccccc1 (stereo in doubt; 57)	3100
CC(C)C[C@H](N)CS	10
CC(C)C[C@H](NC(=O)C(S)[C@H](N)Cc1ccccc1)C(=O)O (stereo in doubt; 79)	220
N[C@H](CS)Cc1ccccc1	39
CC(C)C[C@@H](NC(=O)[C@H](Cc1ccccc1)NCC(O)[C@@H](N)Cc1ccccc1)C(=O)O (stereo partly drawn)	580
CC(C)C[C@H](NCC(S)[C@@H](N)CC(C)C)C(N)=O (stereo partly drawn)	34
CC(C)C[C@H](NC(=O)C(S)[C@@H](N)Cc1ccccc1)C(=O)O (stereo partly drawn)	1600
CC(C)C[C@@H](NC(=O)[C@H](Cc1ccccc1)NCC(S)[C@@H](N)Cc1ccccc1)C(=O)O (stereo partly drawn)	1

From ChEMBL document CHEMBL1124284, “Design of novel inhibitors of aminopeptidases. Synthesis of peptide-derived diamino thiols and sulfur replacement analogues of bestatin” (J Med Chem, 1988)
